Series [1] has as its target T1, Lysosomal alpha-glucosidase (Homo sapiens, UniProt P10253). Kind of series: Inhibition of wild type recombinant GAA preincubated for 5 mins measured after 45 mins using blue-shifted dye by fluorescence assay.
For series [2], the target named is T1, Lysosomal alpha-glucosidase. Description: Inhibition of wild type recombinant GAA preincubated for 5 mins measured after 45 mins using red-shifted dye by fluorescence assay.
Series [3] deals with Caco-2. Kind of series: Permeability from basolateral to apical side of human Caco2 cells. (Caco-2 monolayers are a common model of the intestinal barrier.)
Series [4] is described as follows: Aqueous solubility in PBS buffer.
For series [5], the system named is Caco-2. Description: Permeability from apical to basolateral side of human Caco2 cells.
The next series deals with Liver. Kind of series: Half life in mouse liver microsomes. A general note: Liver microsomes are a subcellular fraction often used to study metabolism.
The target in series [6] is T1, Lysosomal alpha-glucosidase. Description: Increase in translocation of GAA to lysosome in human F0833 cells at 1 uM after 5 days by confocal laser-scanning microscopic analysis. The series is classed as cell-based. The method in brief:
(§1)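 Wild-type primary dermal fibroblasts or Pompe patient fibroblasts (F3248, F0833, F2845; low passage) treated with compound for 5 or 6 days. Fixed in 3% paraformaldehyde, permeabilized with 0.1% Triton X-100, blocked, stained with mouse anti-GAA (Alexa-488) and goat anti-cathepsin D (Alexa-555), DAPI counterstain. Confocal images taken at fixed laser settings; percentage of cells with lysosomal GAA co-localization scored.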

Series [7] shares this target. Description: Increase in translocation of GAA to lysosome in human F2845 cells at 1 uM after 5 days by confocal laser-scanning microscopic analysis. It counts as cell-based. Summed up: as §1
Series [8] has the same target. Kind of series: Increase in GAA activity in human F2845 cells incubated for 5 days by fluorescence assay relative to vehicle-treated control. It counts as cell-based. Summed up: (§2)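 Fibroblasts seeded at 5,000 cells/well and treated 5 days, with media and compound renewed on day 3. Assayed directly or after PBS wash and 18 h or 40 h in compound-free medium. Cells were incubated 2 h at 37 °C in pH 4.0 citrate/phosphate buffer with 3 mM 4-MUG and acarbose, then stopped at pH 10. Background subtracted, normalized to vehicle (100%); triplicate, mean ±SD.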

The target is the same in series [9]. Kind of series: Increase in GAA activity in human wild type skin fibroblasts incubated for 5 days followed by 18 to 40 hrs wash out by fluorescence assay relative to vehicle-treated control. Summed up:
as §2

For series [10] the target is unchanged. Kind of series: Increase in GAA activity in human F2845 cells incubated for 5 days followed by 18 to 40 hrs wash out by fluorescence assay relative to vehicle-treated control. It counts as cell-based. Summed up:
as §2

Series [11] has the same target. Kind of series: Ratio of Kd for wild type recombinant NT-495 labelled GAA to IC50 for wild type recombinant GAA (unknown origin.
Series [12] in a line: Cytotoxicity in human F2845 cells at 5 uM after 6 days by confocal laser-scanning microscopic analysis. The series is classed as cell-based. The following applies: f2845, 144 h. Summed up:
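Primary wild-type dermal fibroblasts and patient-derived Pompe fibroblasts (passage 7) grown on chamber slides and exposed to compound for 5 or 6 days. Viability judged from the cultures examined by immunostaining and confocal microscopy.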

The target in series [13] is T1, Lysosomal alpha-glucosidase. Kind of series: Increase in translocation of GAA to lysosomes in human wild type skin fibroblasts at 5 uM after 6 days by confocal laser-scanning microscopic analysis. Summed up:
as §1

Series [14] has the same target. Description: Increase in translocation of GAA to lysosome in human F2845 cells at 5 uM after 5 days by confocal laser-scanning microscopic analysis. The series is classed as cell-based. Summed up: as §1
Series [15] has the same target. Kind of series: Increase in translocation of GAA to lysosome in human F0833 cells at 5 uM after 5 days by confocal laser-scanning microscopic analysis. The series is classed as cell-based. The method in brief:
as §1

The target is the same in series [16]. Kind of series: Increase in translocation of GAA to lysosomes in human wild type fibroblasts at 15 uM after 6 days confocal laser-scanning microscopic analysis. Summed up: as §1
The test system of series [17] is Caco-2. Kind of series: Efflux ratio from basolateral to apical side to apical to basolateral side of human Caco2 cells. It counts as ADME, cell-based.
Series [18] addresses T1, Lysosomal alpha-glucosidase. Description: Binding affinity at wild type recombinant GAA assessed as thermostabilization of protein at 50 uM incubated at 66 degC for 60 mins. The method in brief: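 GAA incubated at 66 °C for 60 min with compound at 50 μM, compared with room-temperature incubation. Residual enzymatic activity read out and expressed as the ratio of heated to room-temperature activity; DMSO controls run in duplicate.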

The target is the same in series [19]. Kind of series: Increase in translocation of GAA to lysosome in human F3248 cells at 5 uM after 5 days by confocal laser-scanning microscopic analysis. The series is classed as cell-based. The method in brief:
as §1

For series [20] the target is unchanged. Description: Increase in GAA activity in human wild type skin fibroblasts incubated for 5 days by fluorescence assay relative to vehicle-treated control. The method in brief: as §2
Series [21] has the same target. Kind of series: Binding affinity at wild type recombinant GAA assessed as rise in melting temperature of protein using SYPRO Orange dye by fluorescence assay. Summed up: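 Thermal shift of recombinant wild-type GAA (1 μM) with SYPRO Orange (5×) in 50 mM citrate buffer pH 5.0 with 100 mM KCl, 10 mM NaCl, 1 mM MgCl2. Six-point compound series, 0.82–200 μM final, 2% DMSO, DMSO controls. Heated 20 to 95 °C at 4.8 °C/s; fluorescence ex 498/em 580 nm; Tm calculated from the melt curve.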

The target is the same in series [22]. Description: Increase in translocation of GAA to lysosome in human F3248 cells at 1 uM after 5 days by confocal laser-scanning microscopic analysis. It counts as cell-based. The method in brief:
as §1

This note sets out measurements from ChEMBL document CHEMBL2176957, “Discovery of a novel noniminosugar acid α glucosidase chaperone series” (J Med Chem, 2012).

Values after ≈ are worked out from the molar mass of the structure shown. Active and inactive are the calls of the source. The rule behind the calls is not given here. Bounds are passed on as bounds.

Usually IC50 stands for the concentration that gives 50% inhibition. Turning to `CC(=O)c1ccc(N2CCN(S(=O)(=O)c3ccc(N4CCCC4=O)cc3)CC2)cc1`, the IC50 entry in [1] and in [2] was “Not Active” each time.
For `CC(=O)N1CCN(S(=O)(=O)c2ccc3c(c2)CC(=O)N3)CC1`, the half-maximal inhibitory concentration (IC50) in [1] (read-out: IC50) was 11.9 µM; in series [2] (read-out: IC50), 14.9 µM.
Regarding `CC(=O)N1CCN(c2ccc(NS(=O)(=O)c3ccc4c(c3)CC(=O)N4)cc2)CC1`, the half-inhibitory concentration (IC50) entry in [1] and in series [2] was “Not Active” in each case.
Consider `O=C1Cc2cc(S(=O)(=O)N3CCN(c4ccc(Br)cc4)CC3)ccc2N1`, for which the IC50 result in series [1] and in series [2] was “Not Active” each time.
A word on the Papp: it is a coefficient for how fast a substance crosses the barrier. The low end stands for slow passage, the high end for fast passage. In general, solubility refers to how much of the substance goes into solution per volume. Read a high solubility as a readily soluble substance. In the case of `O=C1Cc2cc(S(=O)(=O)N3CCN(c4ccc(O)cc4)CC3)ccc2N1`, the IC50 in series [1] (read-out: IC50) was determined as 1.88 µM; in series [2] (read-out: IC50), 2.37 µM. The Papp in the series on Caco-2 [3] was found to be 19.5 ×10⁻⁶ cm/s; with Caco-2 [5], 17.8 ×10⁻⁶ cm/s. Moreover, in [4], the solubility is 37.3 µM (≈ 13.9 µg/mL). Further, the t1/2 with Liver is above 1 h.
Take `Cc1ccc(N2CCN(S(=O)(=O)c3ccc4c(c3)CC(=O)N4)CC2)cc1`: the IC50 result in [1] and in [2] was “Not Active” each time.
For the molecule `CC(=O)c1ccc(N2CCN(S(=O)(=O)c3ccc4c(c3)CCCC(=O)N4)CC2)cc1`, the IC50 entry in series [1] and in [2] was “Not Active” each time.
In the case of `CC(=O)Nc1ccc(S(=O)(=O)N2CCN(c3ccc(C(C)=O)cc3)CC2)cc1`, the concentration for half-maximal inhibition (IC50) entry in [1] and in series [2] was “Not Active” in each case.
Consider `O=C1Cc2cc(S(=O)(=O)N3CCN(c4ccc(CO)cc4)CC3)ccc2N1`, for which the IC50 in [1] (read-out: IC50) and in series [2] (read-out: IC50) was 13 µM each time.
`O=C1Cc2cc(S(=O)(=O)N3CCN(c4cccc(C(F)(F)F)c4)CC3)ccc2N1`: the half-inhibitory concentration (IC50) in series [1] (read-out: IC50) and in [2] (read-out: IC50) was 14.9 µM each time.
On to `CC(=O)c1ccc(N2CCN(S(=O)(=O)c3ccc4c(c3)C(=O)OC4)CC2)cc1`, for which the IC50 result in series [1] and in series [2] was “Not Active” in each case.
Regarding `CC(=O)c1ccc(N2CCN(C(=O)c3ccc4c(c3)CC(=O)N4)CC2)cc1`, the concentration for half-maximal inhibition (IC50) entry in series [1] and in series [2] was “Not Active” throughout.
With `CC(=O)c1ccc(N2CCN(S(=O)(=O)c3ccc4c(c3)oc(=O)n4C)CC2)cc1`, the IC50 entry in series [1] and in series [2] was “Not Active” in each case.
For the molecule `CC(=O)c1ccc(N2CCN(S(=O)(=O)c3ccc4c(c3)CCCN4C(C)=O)CC2)cc1`, the IC50 result in series [1] and in series [2] was “Not Active” in each case.
As to `CC(=O)c1ccc(N2CCN(C(=O)c3ccc4c(c3)CCC(=O)N4)CC2)cc1`, the IC50 entry in series [1] and in [2] was “Not Active” throughout.
As to `O=Cc1ccc(N2CCN(S(=O)(=O)c3ccc4c(c3)CC(=O)N4)CC2)cc1`, the 50% inhibitory concentration (IC50) in [1] (read-out: IC50) was 3.66 µM; in series [2] (read-out: IC50) it was 4.11 µM.
On to `O=C1Cc2cc(S(=O)(=O)N3CCN(c4ccc(F)cc4)CC3)ccc2N1`, for which the IC50 entry in series [1] and in series [2] was “Not Active” each time.
For the molecule `N#Cc1ccc(N2CCN(S(=O)(=O)c3ccc4c(c3)CC(=O)N4)CC2)cc1`, the IC50 in [1] (read-out: IC50) was 2.91 µM; in series [2] (read-out: IC50), 3.26 µM. In series [4], this molecule had a solubility of 14.9 µM (≈ 5.7 µg/mL). Besides, the t1/2 in the series with Liver was 0.95 h.
As for `COC(=O)c1ccc(N2CCN(S(=O)(=O)c3ccc4c(c3)CC(=O)N4)CC2)cc1`, the IC50 in series [1] (read-out: IC50) was found to be 25.9 µM; in [2] (read-out: IC50), 36.6 µM.
As for `O=C1Cc2cc(S(=O)(=O)N3CCN(c4ccc([N+](=O)[O-])cc4)CC3)ccc2N1`, the half-maximal inhibitory concentration (IC50) in [1] (read-out: IC50) was found to be 3.66 µM; in [2] (read-out: IC50), 3.26 µM.
The matching figures for `O=C1Cc2cc(S(=O)(=O)N3CCN(c4ccc(Cl)cc4)CC3)ccc2N1`: 94.3 µM and 94.3 µM.
For the molecule `O=C1Cc2cc(S(=O)(=O)N3CCN(c4ccc(C(F)(F)F)cc4)CC3)ccc2N1`, the IC50 entry in [1] and in [2] was “Not Active” throughout.
With `CC(=O)c1ccc(N2CCN(S(=O)(=O)c3cc4c(cc3Cl)NC(=O)C4)CC2)cc1`, the outcome in series [6], in [7] and in [22] was inactive. The outcome in series [8], in [9], in series [10], in series [14], in series [15] and in [18] was Active. The outcome in series [19], in [20] and in [21] was Active. The IC50 in [1] (read-out: IC50) and in [2] (read-out: IC50) was 1.63 µM throughout. For the same molecule, the Ratio amounted to 20 in series [11] and 0.57 in the series on Caco-2 [17]. Besides, the apparent permeability (Papp) in the series with Caco-2 [3] is 30.9 ×10⁻⁶ cm/s; with Caco-2 [5], 54.3 ×10⁻⁶ cm/s. The Activity entry was “Toxic” in series [12], 30% in series [13] and 40% in series [16]. The solubility in series [4] was determined as 20.8 µM (≈ 9.03 µg/mL). The molecule further returned a t1/2 in the series with Liver above 1 h.
In the case of `CC(=O)c1ccc(N2CCN(S(=O)(=O)c3ccc4[nH]c(=O)oc4c3)CC2)cc1`, the IC50 entry in [1] and in [2] was “Not Active” throughout.
Consider `CC(=O)c1ccc(N2CCN(S(=O)(=O)c3ccc4[nH]c(=O)[nH]c4c3)CC2)cc1`, for which the 50% inhibitory concentration (IC50) entry in series [1] and in [2] was “Not Active” each time.
For `CC(=O)c1ccc(N2CCN(S(=O)(=O)c3ccc4c(c3)C(Cl)(Cl)C(=O)N4)CC2)cc1`, the half-maximal inhibitory concentration (IC50) in [1] (read-out: IC50) worked out at 32.6 µM; in [2] (read-out: IC50), 41 µM.
As to `O=C1Cc2cc(S(=O)(=O)N3CCNCC3)ccc2N1`, the IC50 entry in series [1] and in series [2] was “Not Active” in each case.
With `CC(=O)c1ccc(N2CCN(S(=O)(=O)c3ccc4c(c3)CCC(=O)N4)CC2)cc1`, the 50% inhibitory concentration (IC50) entry in [1] and in [2] was “Not Active” each time.
On to `CC(=O)c1ccc(N2CCN(S(=O)(=O)c3ccc4c(c3)OCC(=O)N4)CC2)cc1`, for which the IC50 result in series [1] and in [2] was “Not Active” each time.
In the case of `COc1ccc(N2CCN(S(=O)(=O)c3ccc4c(c3)CC(=O)N4)CC2)cc1`, the 50% inhibitory concentration (IC50) came to 23.7 µM in series [1] (read-out: IC50) and 18.8 µM in series [2] (read-out: IC50).
Consider `CC(=O)c1ccc(N2CCN(S(=O)(=O)c3ccc4c(c3)n(C)c(=O)n4C)CC2)cc1`, for which the IC50 entry in [1] and in series [2] was “Not Active” throughout.
Take `CC(=O)c1ccc(N2CCN(S(=O)(=O)c3ccc4c(c3)CC(C)N4C(C)=O)CC2)cc1` (stereo unspecified): the IC50 entry in series [1] and in series [2] was “Not Active” throughout.
